Screening results from PubChem.
The list is not random: actives were taken first. Their share in the collection is about 2.3%.
Arr AP2 block: human beta-arrestin and AP2 interaction inhibition | FITC-arrestin peptide / GST-AP2 beads, flow cytometry; AP2 beta2 appendage carries R879A mutation | inhibition, % at 10 µM | 340,000 compounds, 0.31% hits | AID 504490;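 active = inhibition above a set limit, near 3 SD of compounds lacking own fluorescence, cut at about 54% in these data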;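 note: plate controls were DMSO wells for no effect and 5 µM unlabelled arrestin peptide for full effect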
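System: GST-AP2 R879A glutathione beads. Medium: PBS with 0.05% Tween 20 and 0.1% BSA. Also added: FITC-arrestin peptide, 50 nM. Incubation: 12 min plus 1 h, RT. Measured by: high-throughput flow cytometry of beads, ex 488, em 535 nm. Evaluation: percent drop in bead-associated FITC signal.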
Rtt109 Vps75: C. albicans Rtt109 histone acetyltransferase inhibition; inhibition, % at 34.9 µM; purified Rtt109/Vps75, ThioGlo CoA-SH fluorescence, 4 h; 330,000 compounds, 0.16% hits;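 active = inhibition of at least 50% in every replicate; inconclusive = best replicate reaches 50% inhibition but some replicates fall short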
Target sequence (Q5AAJ8 whole entry, looked up): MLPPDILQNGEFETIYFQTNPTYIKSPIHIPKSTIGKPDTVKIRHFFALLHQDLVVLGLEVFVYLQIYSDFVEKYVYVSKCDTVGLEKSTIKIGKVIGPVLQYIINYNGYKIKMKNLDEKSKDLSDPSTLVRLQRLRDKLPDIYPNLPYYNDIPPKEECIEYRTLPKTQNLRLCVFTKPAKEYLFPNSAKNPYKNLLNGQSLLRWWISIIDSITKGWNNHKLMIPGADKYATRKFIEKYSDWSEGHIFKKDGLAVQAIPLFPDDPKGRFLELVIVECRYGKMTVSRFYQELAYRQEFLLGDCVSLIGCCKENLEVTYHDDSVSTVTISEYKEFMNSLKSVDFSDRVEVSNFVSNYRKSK
Glyco luc inh: blocks N-linked glycosylation in D54 reporter cells | AID 588692 | D54 ERlucT glycosylation luciferase reporter, 24 h; percent of 100 nM tunicamycin response | 360,000 compounds, 0.23% hits | reporter increase, % at 12.5 µM;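 active = mean luciferase reporter signal, scaled so untreated is 0 and the glycosylation-blocking control 100, at or above a set limit in every replicate; inconclusive = mean reaches the limit but not every replicate does; inactive = mean below the limit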;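 note: luciferase carries N-glycosylation sites so blocking glycosylation raises the light; 0% = median of neutral control wells and 100% = median of 100 nM tunicamycin wells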
PAX8 inh HTS: inhibitors of PAX8 transcriptional activity in RMG-I cells. 360,000 compounds, 1.2% hits. inhibition, % at 12.6 µM. RMG-I TPO-luciferase reporter, SteadyGlo, 24 h;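 active = mean replicate inhibition at least 60% with every replicate also reaching 60%; inconclusive = only one of the two criteria is met; inactive = mean below 60% and not all replicates reaching 60%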;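 note: luciferase light reporting Pax8 driven TPO promoter activity; plate controls were median of neutral control wells for no effect and mitoxantrone controls for full effect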
Env fusion inh: HIV envelope-mediated fusion inhibition | HeLa-JRFL Env/CEM21 cell fusion, luciferase | inhibition, % at 12.3 µM | 360,000 compounds, 1.1% hits | AID 651610;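 active = mean replicate inhibition score of at least 50 and every replicate individually at or above 50; inconclusive = only one of the two criteria met; inactive = mean below 50 and not all replicates reaching 50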;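 note: 0% = plate neutral controls and 100% = maraviroc near 300 nM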
PfHsp90 yeast 2: reduces growth (ATP signal) of yeast expressing P. falciparum Hsp90 | S. cerevisiae expressing PfHsp90, BacTiter-Glo ATP, 48 h; yeast lacking PDR1 and PDR3 efflux regulators | inhibition, % at 9.4 µM | 310,000 compounds, 0.32% hits;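 active = every replicate shows inhibition above about 80%, whatever the replicate mean, limit read from the data; inconclusive = mean inhibition reaches the set limit but some replicate falls short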;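 note: 0% = DMSO neutral controls and 100% = 20 µM radicicol positive controls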
* marks the source's active call; other numbers are inactive results; ? = inconclusive; . = no result shown; [ ] = dose if it differs, or a comment.

SMILES	Arr AP2 block	Rtt109 Vps75	Glyco luc inh	PAX8 inh HTS	Env fusion inh	PfHsp90 yeast 2
CC(Oc1ccc(F)cc1)c1nnc(SCC(=O)N(c2ccccc2)C2CCS(=O)(=O)C2)o1 (centres undefined)	2	26	-2	4	45	4
CC(C)Cn1c(=O)c(C(=O)Nc2ccncc2)c(O)c2ccccc21	9	2	-2	-15	2	106*
O=C(Cc1cccc2ccccc12)NCC(=O)N1CCN(CC(=O)Nc2ccc(F)cc2)CC1	.	.	2	37	65*	.
Cc1ccc2nc(-c3ccco3)c(Cc3ccccc3)n2c1	.	.	1	66*	-22	.
CCCNC(=O)C[C@@H]1C[C@@H]2c3cc(NC(=O)COC)ccc3O[C@@H]2[C@H](CO)O1	.	.	.	-1	-6[16.7 µM]	.
Cc1ccc(C(=O)N2CCN(c3ccccc3Cl)CC2)cc1[N+](=O)[O-]	-10	-2	-4	14	8	105*
O=C(N[C@@H]1CC[C@H](CCNC(=O)c2ccccc2F)O[C@H]1CO)c1cnccn1	.	.	.	-3	-4[16.7 µM]	.
C[C@H](CO)N1C[C@H](C)[C@H](CN(C)C(=O)c2ccc3c(c2)OCO3)Oc2ncc(C3=CCCCC3)cc2C1=O	.	.	.	-13	10[16.7 µM]	.
Cc1noc(C)c1S(=O)(=O)Nc1ccc2c(c1)C(=O)N([C@@H](C)CO)C[C@@H](C)[C@@H](CN(C)Cc1ccc(Cl)c(Cl)c1)OCCCC[C@@H](C)O2	.	.	.	65*	-3[16.7 µM]	.
COc1ccc2nc(N/C(N)=N/S(C)(=O)=O)nc(C)c2c1	2	1	3	-41	61*	4
Oc1cc(NCc2ccc(Cl)cc2)cc2cccnc12	-4	4	23	-2	25	-14
CC1(C)CC(N2CCCC2)=CC(=[N+]2CCCCC2)C1	1	-8	2	38	46	-12
C[C@H](CO)N1C[C@H](C)[C@@H](CN(C)C(=O)Nc2ccc3c(c2)OCO3)Oc2ccc(NC(=O)Nc3ccccc3)cc2C1=O	.	.	.	.	7[16.7 µM]	.
COc1ccc(-c2nsc3c(N4CCCCC4)ncnc23)cc1	-3	-5	-21	76*	-311	.
C[C@@H]1CCCCO[C@H](CN(C)Cc2ccc(C(F)(F)F)cc2)[C@@H](C)CN([C@H](C)CO)C(=O)c2cc(NC(=O)Cc3ccccc3)ccc2O1	.	.	.	-8	12[16.7 µM]	.
COc1cccc(C#Cc2ccc([C@@H]3[C@H](CO)N4C(=O)CN(C(=O)C5CC5)C[C@@H]34)cc2)c1	.	.	.	18	.	.
COc1ccc(NC(=S)Nc2ccc3nccnc3c2)cc1	14	-3	-2	-40	-6	2
C[C@H](CO)N1C[C@H](C)[C@H](CN(C)Cc2ccc(C(F)(F)F)cc2)Oc2ccc(NS(=O)(=O)c3ccc(F)cc3)cc2CC1=O	.	.	.	85*	3[16.7 µM]	.
Nc1ccc2c(c1)Cc1cc(Cl)c(Cl)cc1-2	11	-1	2	-98	60*	5
CN(C)CC(=O)N1CCCCN2[C@@H](CO)[C@H](c3ccc(/C=C/c4ccccc4)cc3)[C@@H]2C1	.	.	.	67*	.	.
CCOC(=O)c1ccc(NC(=O)CCc2nc(-c3ccc(Cl)cc3)no2)cc1	6	-6	-4	.	59*	4
C[C@H](CO)N1C[C@H](C)[C@H](CN(C)C(=O)C2CC2)Oc2cc(-c3cccc(F)c3)ccc2S1(=O)=O	.	.	.	12	22[16.7 µM]	.
Cc1ccsc1/C=N/Nc1cccc(C(=O)O)c1	-26	-4	-11	90*	68*	5
C[C@@H]1CN([C@H](C)CO)C(=O)Cc2cc(NC(=O)Nc3ccccc3)ccc2O[C@@H]1CN(C)Cc1ccc(-c2ccccc2)cc1	.	.	.	11	13[16.7 µM]	.
